Screens: PubChem, Johns Hopkins Ion Channel Center
RGS4 inh: inhibitors of human RGS4. HEK293 M3R/RGS4 inducible, Fluo-4 calcium flux; hits give high values; triggered by carbachol at its EC20. B-score at 10 µM. actives 0.45% (n = 310,000). AID 463165;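 active means B-score, a plate-corrected calcium signal, over three deviations above library mean, with baseline fluorescence within five deviations of library mean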;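 further: RGS4 expression induced by doxycycline in cells with stable M3 receptor; B-score is computed from the integrated fluorescence ratio over baseline after carbachol; higher B-score means a larger calcium signal and so more RGS4 inhibition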
Target sequence (P49798 whole entry, looked up): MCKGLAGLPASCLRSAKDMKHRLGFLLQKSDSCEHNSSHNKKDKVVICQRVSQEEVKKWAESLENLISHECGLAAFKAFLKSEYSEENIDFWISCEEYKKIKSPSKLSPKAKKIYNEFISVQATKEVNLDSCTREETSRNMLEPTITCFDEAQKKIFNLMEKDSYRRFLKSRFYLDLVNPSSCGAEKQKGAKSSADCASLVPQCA
MrgX1 ag: agonists of human MrgX1 receptor. B-score at 10 µM. Q96LB2. actives 0.44% (n = 310,000). MrgX1-HEK293 cells, Fluo-4 calcium fluorescence, agonist mode; hits give high values;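 active means calcium response B-score plate-corrected fluorescence ratio at least 3 library SD, with starting fluorescence B-score inside 5 SD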
Target sequence (Q96LB2 whole entry, looked up): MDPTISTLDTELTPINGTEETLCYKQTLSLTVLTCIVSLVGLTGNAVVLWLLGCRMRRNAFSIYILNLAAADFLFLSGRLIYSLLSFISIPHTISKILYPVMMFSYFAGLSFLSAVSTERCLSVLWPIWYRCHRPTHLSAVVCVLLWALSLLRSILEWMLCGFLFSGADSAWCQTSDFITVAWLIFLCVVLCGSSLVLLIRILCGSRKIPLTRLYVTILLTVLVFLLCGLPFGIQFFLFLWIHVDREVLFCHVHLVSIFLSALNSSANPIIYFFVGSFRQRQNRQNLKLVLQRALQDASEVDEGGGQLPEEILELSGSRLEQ
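Assay system: stable human MrgX1 HEK293 cell line. Quantity: 15,000 cells per well. Schedule: cells plated overnight, dye loaded 0.5 h 37 °C, 0.5 h room temperature. Detection: Fluo-4 NW calcium-flux fluorescence, kinetic read. Read-out basis: peak-minus-minimum fluorescence over baseline, converted to B scores. Control set: positive and negative control wells on each plate.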
MrgX1 allo act: allosterically activates human MrgX1 receptor signaling. Q96LB2. MrgX1-HEK293, Fluo-4 calcium flux, FDSS; hits give high values. B-score at 10 µM. actives 0.63% (n = 310,000). AID 588675;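 active means plate-corrected calcium response at least 3 library SD above typical, normal starting fluorescence, not activating the receptor alone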;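 further: compound read alongside a low EC10 to EC30 dose of BAM8-22 agonist; peak minus trough fluorescence over baseline measured at the second addition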
MrgX1 antagonist: blocks BAM8-22 activation of human MrgX1 receptor | Q96LB2 | MRGX1-HEK293 calcium flux, Fluo-4, BAM8-22 antagonism; hits give low values | AID 588676 | B-score at 10 µM | actives 1.3% (n = 310,000);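 active means calcium-response B-score plate-corrected more than 3 library SD below zero, starting fluorescence within 5 deviations, no agonist response on first addition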;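 further: peak minus trough fluorescence over baseline after final BAM8-22 challenge near maximal dose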
RGS4 pot: RGS4 potentiation or activation | HEK293 M3R/inducible RGS4, carbachol calcium flux Fluo4; hits give low values | B-score at 10 µM | actives 0.92% (n = 310,000);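 active means B-score of the integrated calcium signal more than 4 SD below the library mean, with starting fluorescence not abnormally high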;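 further: negative B-score means reduced calcium response which marks RGS4 activation or potentiation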
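Also added: carbachol at ECmax as muscarinic agonist stimulus; Assay system: HEK293 cells with stable M3R and inducible RGS4; Timing: overnight RGS4 induction, 30 min dye load 37 °C, 20 min compound RT; Measured by: Fluo4-AM (2 µM) calcium-flux fluorescence, kinetic read.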
RGS4 act valid: RGS4 activation, validation assay | shares compounds with RGS4 pot | HEK293 M3R/RGS4 inducible, carbachol calcium flux Fluo4 | inhibition, % at 10 µM | actives 89% (n = 1,100) | AID 602282;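 active means inhibition above 3 SD of the buffer control wells, cut at about 41% in these data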;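 further: signal is the integrated peak-minus-minimum Fluo4 fluorescence over baseline ratio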
RGS4 act ctr: activity in cells without induced RGS4 expression; shares compounds with RGS4 pot; actives 82% (n = 1,100); HEK293 M3R non-induced RGS4, Fluo4 calcium flux; after carbachol challenge at its EC90; inhibition, % at 10 µM;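 active means inhibition exceeding 3 SD of buffer-only control wells, cut at about 26% in these data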;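 further: percent drop in integrated peak-minus-baseline over baseline Fluo4 ratio after carbachol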
Large screens that a line does not name were inactive (follow-up assays come after a bar, where shown). Only some compounds are listed: those with a hit (about 3.5% of all), similar ones and a draw of the others.

Nc1c(C(=O)N/N=C/c2cccnc2)oc2nc(-c3ccco3)cc(-c3ccco3)c12	none
S=C(Nc1cc(Cl)ccc1Oc1ccccc1)N1CCN(c2ccccn2)CC1	none
CCN(CC#CCC1(O)c2ccccc2-c2ccccc21)CCO	none
CCOC(=O)N1CCN(C(=O)CN(c2ccc(Cl)c(C(F)(F)F)c2)S(C)(=O)=O)CC1	none
CN1CCc2c(sc3nc(SCC(N)=O)n(-c4ccccc4)c(=O)c23)C1	none
COc1cccc(C(=O)SC2=NCCS2)c1	none
N#Cc1ccccc1OCCCN1CCC(Cc2ccccc2)CC1	RGS4 pot -8.7 | RGS4 act valid 82 | RGS4 act ctr 39
COc1ccc(C(=O)Nc2cccc(-c3nnc(-c4ccco4)o3)c2)cc1	RGS4 pot -9.6 | RGS4 act valid 88 | RGS4 act ctr 48
Cc1ccccc1NC(=O)c1cccc2nc3ccccc3nc12	RGS4 pot -7.8 | RGS4 act valid 86 | RGS4 act ctr 59
O=C(Nc1ccc2c(c1)OCCO2)c1cccnc1	RGS4 pot -8.1 | RGS4 act valid inactive | RGS4 act ctr inactive
CC(C)N(CC#CC(O)(c1ccccc1)c1ccccc1)CCO	RGS4 pot -8.6 | RGS4 act valid 91 | RGS4 act ctr 52
Cc1oc2cc3oc(=O)c(CCC(=O)NC4CC4)c(C)c3cc2c1C	none
COc1ccc(CCNC(=O)C(=O)NCC2CCCN2S(=O)(=O)c2cc(C)ccc2C)cc1 (configuration not stated)	RGS4 pot -9.5 | RGS4 act valid 74 | RGS4 act ctr 26
C=C(C)CSc1nc2sc3c(c2c(=O)n1C1CCCCC1)CCN(C)C3	RGS4 pot -7.8 | RGS4 act valid 93 | RGS4 act ctr 86
COc1cc(C)c(C(C)C)cc1S(=O)(=O)N1CCOCC1	RGS4 pot -8.83 | RGS4 act valid inactive | RGS4 act ctr inactive
CSc1cccc(NC(=O)CSc2nc3ccccc3o2)c1	none
CCCN(CC(=O)Nc1ccccc1C)C(=O)C1CCN(c2ncnc3sc(C)c(C)c23)CC1	RGS4 pot -8.7 | RGS4 act valid 64 | RGS4 act ctr 27
CN(C)c1ccc(CN(C(=O)c2cccs2)C2CCS(=O)(=O)C2)cc1 (configuration not stated)	none
CCOCc1c(C(=O)NC2=Nc3ccccc3NC(CC)=C2C(=O)OCC)oc2ccccc12	RGS4 pot -8.9 | RGS4 act valid 76 | RGS4 act ctr 84
Cc1ccc(C(=O)Nc2ccc(S(=O)(=O)N3CCOCC3)cc2)cc1Br	none
Cc1cccc(NS(=O)(=O)c2ccc(C3CCCCC3)cc2)c1	RGS4 pot -8.84 | RGS4 act valid 94.5 | RGS4 act ctr 91.8
COc1cccc(C(=O)O/N=C(\N)c2ccc(C)cc2)c1	none
OCCC1CN(Cc2ccc(-c3ccco3)cc2)CCN1Cc1ccsc1 (configuration not stated)	RGS4 pot -7.74 | RGS4 act valid 73.5 | RGS4 act ctr 83.8
O=C(/C=C/c1ccc(F)cc1)NCc1ccco1	none
Cc1cccc(OCC(=O)Nc2ccccc2N2CCCCC2)c1C	none
Cc1cc(NC(=O)CCC(=O)N(CC(=O)NCC2CCCO2)c2ccc(F)c(Cl)c2)no1 (configuration not stated)	none
O=C(NC1CCCCC1)N1CCSC1=Nc1ccccc1	RGS4 pot -8.2 | RGS4 act valid 80 | RGS4 act ctr 43
S=C(NCCN(C1CCCCC1)C1CCCC1)Nc1cccc(Cl)c1	RGS4 pot -7.9 | RGS4 act valid 62 | RGS4 act ctr 84
CN(CCOc1ccc(Cl)cc1)C(=O)c1cc(-c2ccco2)nc2ccccc12	RGS4 pot -8.5 | RGS4 act valid 91 | RGS4 act ctr 66
Cc1ccccc1-c1cc(C(=O)N2CCCC2)c2ccccc2n1	none
CCOC(=O)C1=C(C)NC(C)=C(C(=O)OCC)C1C(=O)OCC(=O)NC1(C#N)CCCCC1	RGS4 pot -11 | RGS4 act valid 46 | RGS4 act ctr inactive
Cc1c(C(=O)N(C)C2CCCCC2)sc2ncnc(N3CCN(c4ccccc4)CC3)c12	RGS4 pot -9.7 | RGS4 act valid inactive | RGS4 act ctr 28
O=C(NCC1CCCN1S(=O)(=O)c1cccs1)c1ccccc1 (configuration not stated)	none
O=C(c1ccc(CS(=O)Cc2ccc(Cl)cc2)o1)N1CCN(c2ccccc2F)CC1 (configuration not stated)	none
CCN1CCCC1CNC(=O)c1cc(OC)c(OC)c(OC)c1 (configuration not stated)	none
CCOC(=O)c1cc(NC(=O)CC(C)(C)CC(=O)O)ccc1N1CCCCC1	none
CCOC(=O)c1c(NC(=O)c2cccc(N3C(=O)CCC3=O)c2)sc2c1CCN(CC)C2	RGS4 pot -9.8 | RGS4 act valid 90 | RGS4 act ctr 44
COc1cccc(NC(=O)CN(C)C(=O)c2cc(-c3ccccc3)nc3ccccc23)c1	none
O=C1NC2CCc3nc4ccccc4c(=O)n3C2=Nc2ccccc21 (configuration not stated)	RGS4 pot -9.8 | RGS4 act valid inactive | RGS4 act ctr inactive
Cc1cc(C)n2nc(SCc3nnc(SCCCCl)o3)nc2n1	RGS4 pot -7.7 | RGS4 act valid 78 | RGS4 act ctr 35
O=S(=O)(Nc1ccc2c(c1)nc1n2CCN(Cc2ccccc2)C1)c1ccccc1	none
COC(=O)c1ccc(=O)n(Cc2ccc3c(c2)OCO3)c1	none
Cc1ccc(Cl)cc1NS(=O)(=O)N1CCOCC1	none
Cc1c(C(=O)N2CCN(c3ccccc3)CC2)sc2ncnc(N3CCN(c4ccccn4)CC3)c12	RGS4 pot -9.7 | RGS4 act valid 80 | RGS4 act ctr 48
COc1ccc2oc(C(=O)NC3(C)CCS(=O)(=O)C3)c(C)c2c1 (configuration not stated)	none
O=C(Nc1ccc2c(c1)OCCO2)c1cccc2nc3ccccc3nc12	RGS4 pot -9.3 | RGS4 act valid 86 | RGS4 act ctr 52
CN(CC#CC(O)(c1ccccc1)c1ccccc1)C(C)(C)C	RGS4 pot -10 | RGS4 act valid 94 | RGS4 act ctr 91
CC(C)=C1C(=O)NN(c2ccc(F)c(Cl)c2)C1=O	none
